Assay outcomes: PubChem, several laboratories
HCV core dimer = inhibitors of HCV core protein dimerization, primary screen, biochemical, TR-FRET, high-throughput | TR-FRET GST/Flag-core106 dimerization, 1536-well | inhibition, % at 5 µM | 0.33% of 300,000 active | AID 1899, 2009;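 active = inhibition above the mean of all tested compounds plus 3 SD, set per screening campaign, cut at about 45% in these data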
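System: GST-tagged and Flag-tagged HCV core protein residues 1-106 / Input: core106 proteins, GST 13.5 nM and Flag 17 nM / Buffer or medium: KF-containing HEPES buffer, pH 7.45, DTT, CHAPS, BSA / Probe or stimulus: Eu-anti-GST and XL665-anti-Flag labelled anti-tag antibodies / Schedule: 4 h, 22.5 °C incubation / Technique: TR-FRET 671 and 617 nm emission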
rCAG RNA binder = binders of r(CAG) RNA repeats, primary screen, biochemical, fluorescence; inhibition, % at 3 µM; AID 651821, 2012; r(CAG) RNA repeat, TO-PRO-1 dye displacement fluorescence; 1.3% of 370,000 active;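 active = inhibition above the plate cutoff, the mean of all test compounds on that plate plus 3 SD, cut at about 35% in these data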;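 note: 0% = DMSO alone and 100% = 100 µM mitoxantrone as full dye displacement; higher means more dye released from RNA so lower well fluorescence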
ABHD5 PLIN5 PPI = ABHD5-PLIN5 interaction inhibitors, primary screen, cell lysate, split luciferase complementation, luminescence. 0.78% of 360,000 active. Split G. princeps luciferase complementation, 4 h. inhibition, % at 4 µM. Perilipin-5 (Homo sapiens) + 1-acylglycerol-3-phosphate O-acyltransferase ABHD5 (Homo …. AID 602281, 2012;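 active = inhibition above the mean inhibition across every tested compound plus 3 SD, cut at about 22% in these data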;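 note: 0% = DMSO only wells and the 100% control is not disclosed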
Target sequence (Q00G26 whole entry, looked up): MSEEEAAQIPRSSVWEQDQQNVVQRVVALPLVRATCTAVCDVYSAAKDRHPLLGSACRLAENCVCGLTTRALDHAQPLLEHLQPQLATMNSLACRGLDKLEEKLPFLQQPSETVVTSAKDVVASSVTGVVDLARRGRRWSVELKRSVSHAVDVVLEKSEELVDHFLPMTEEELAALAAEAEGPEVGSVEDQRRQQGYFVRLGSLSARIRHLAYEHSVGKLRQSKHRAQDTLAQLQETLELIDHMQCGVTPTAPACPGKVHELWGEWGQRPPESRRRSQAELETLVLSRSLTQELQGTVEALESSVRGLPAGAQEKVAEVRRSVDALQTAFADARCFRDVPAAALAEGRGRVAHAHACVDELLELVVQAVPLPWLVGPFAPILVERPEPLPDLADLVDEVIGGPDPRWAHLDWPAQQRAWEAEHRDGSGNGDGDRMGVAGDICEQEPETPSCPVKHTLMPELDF
Target sequence (Q8WTS1 whole entry, looked up): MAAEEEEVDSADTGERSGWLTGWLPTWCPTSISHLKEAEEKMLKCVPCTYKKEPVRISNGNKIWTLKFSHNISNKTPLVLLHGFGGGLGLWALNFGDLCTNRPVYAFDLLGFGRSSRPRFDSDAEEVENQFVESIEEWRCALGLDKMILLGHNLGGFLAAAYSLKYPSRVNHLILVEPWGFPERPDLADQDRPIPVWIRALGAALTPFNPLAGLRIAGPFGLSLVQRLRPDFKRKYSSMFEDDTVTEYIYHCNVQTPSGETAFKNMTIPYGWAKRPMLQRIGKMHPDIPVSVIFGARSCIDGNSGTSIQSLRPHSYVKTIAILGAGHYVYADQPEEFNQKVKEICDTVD
NadD inh = inhibitors of S. aureus NadD, primary screen, biochemical, colorimetric, uHTS; Nicotinate-nucleotide adenylyltransferase NadD (Staphylococcus aureus N315); purified NadD enzyme, colorimetric absorbance read-out; inhibition, % at 20 µM; 0.78% of 360,000 active; AID 602399, 2012; in the data active = inhibition above about 26%
rCAG binder conf = small molecules binding CAG repeat RNA – biochemical, fluorescence, confirmation. r(CAG) RNA repeat, TO-PRO-1 dye displacement fluorescence. shares compounds with rCAG RNA binder. 70% of 4,300 active. inhibition, % at 3 µM;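 active = inhibition above a per-plate cutoff, the mean inhibition of sample wells plus 3 SD, cut at about 35% in these data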;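 note: loss of TO-PRO-1 fluorescence as compound displaces dye from 1x1 AA loop RNA; 0% = DMSO only wells and 100% = 100 µM mitoxantrone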
DNA CAG counter = displacement of TO-PRO-1 from CAG DNA duplex, counter-screen for rCAG RNA repeat binder project, biochemical, fluorescence, TO-PRO-1 dye, d(CAG) DNA oligo; shares compounds with rCAG RNA binder; d(CAG) DNA oligo TO-PRO-1 dye displacement; inhibition, % at 3 µM; 94% of 4,300 active; AID 652068, 2013;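 active = inhibition above its plate's cutoff, the mean test-well inhibition plus 3 SD, cut at about 4.8% in these data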;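 note: 0% = DNA dye mix with DMSO and 100% = 100 µM mitoxantrone; hits displace the dye from DNA and so lower well fluorescence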
Numbers without * were called inactive. In the library only some 2.6% were active in any assay of this set; here they are far more common.

Results for COC(=O)[C@]12C[C@H](CC(=O)NCCC(C)C)C(=O)N(Cc3ccc(Cl)cc3Cl)C1=C[C@H](C(C)(C)C)O[C@@H]2C ?
rCAG RNA binder: 9

How did CCOc1cc(/C=C2/SC(=S)N(Cc3ccccc3)C2=O)ccc1O do in these assays?
HCV core dimer: -6; rCAG RNA binder: 37*; ABHD5 PLIN5 PPI: 0; NadD inh: -7; rCAG binder conf: 42*; DNA CAG counter: 24*

What do the screens show for `COc1cccc(C2NC(=S)N(Cc3ccccc3)C(C)=C2C(C)=O)c1` (configuration not stated)?
rCAG RNA binder: 2

Results for CC1(C(=O)Nc2ccccc2)CCN1C(=O)CCc1ccc(Cl)cc1Cl (configuration not stated) ?
rCAG RNA binder: -1; ABHD5 PLIN5 PPI: -4; NadD inh: -8

How did C=CCn1c(NC(=O)c2ccccc2Cl)c(C#N)c2nc3ccccc3nc21 do in these assays?
HCV core dimer: 0; rCAG RNA binder: 69*; ABHD5 PLIN5 PPI: -42; NadD inh: 3; rCAG binder conf: 67*; DNA CAG counter: 29*

How did O=C(C1CCCCC1)N1C[C@@H](O)[C@H](n2cc(-c3ccc(F)cc3)nn2)C[C@@H]1c1ccccc1 do in these assays?
rCAG RNA binder: 3; ABHD5 PLIN5 PPI: -3; NadD inh: 2

Results for CCOc1ccc(/C=N/NC(=O)Cc2csc(Nc3cccc(C(F)(F)F)c3)n2)c(OCC)c1 ?
HCV core dimer: 24; rCAG RNA binder: 9; ABHD5 PLIN5 PPI: -3; NadD inh: 9

Results for COc1ccc(-c2csc(NC(=O)c3c(OC)cccc3OC)n2)cc1 ?
HCV core dimer: 22; rCAG RNA binder: 12; ABHD5 PLIN5 PPI: -4; NadD inh: 3

Results for CC1=CC(c2ccc(Cl)cc2)n2nc(NS(=O)(=O)c3ccc(C)cc3)nc2N1 (configuration not stated) ?
HCV core dimer: 13; rCAG RNA binder: 47*; ABHD5 PLIN5 PPI: -1; NadD inh: 21; rCAG binder conf: 52*; DNA CAG counter: 17*

How did N#CCCCc1cn(-c2ccc(-c3noc4c3C(=O)N(CC(=O)N3CCOCC3)CC4)cc2)nn1 do in these assays?
rCAG RNA binder: 0

Results for COCCN1C(=O)/C(=C2/C(=O)N(CC(=O)Nc3ccccc3Cl)c3ccccc32)SC1=S ?
HCV core dimer: 6; rCAG RNA binder: 0; ABHD5 PLIN5 PPI: -6; NadD inh: 22

How did COC(=O)c1cc(NS(=O)(=O)c2ccc(N3CCC(C)CC3)c([N+](=O)[O-])c2)cc(C(=O)OC)c1 do in these assays?
HCV core dimer: 21; rCAG RNA binder: 55*; ABHD5 PLIN5 PPI: -7; NadD inh: 6; rCAG binder conf: 60*; DNA CAG counter: 19*

How did O=C(O)c1ccc(N2C(=O)CC(SC(=NCc3ccc4c(c3)OCO4)Nc3ccccc3)C2=O)cc1 (configuration not stated) do in these assays?
HCV core dimer: 17; rCAG RNA binder: 69*; ABHD5 PLIN5 PPI: -7; NadD inh: 3; rCAG binder conf: 62*; DNA CAG counter: 23*

What do the screens show for `COc1ccc(/C=N/N=C2/NC(=O)C(CC(=O)O)S2)cc1OCc1ccccc1Cl` (configuration not stated)?
HCV core dimer: 2; rCAG RNA binder: 22; ABHD5 PLIN5 PPI: 1; NadD inh: 8

What do the screens show for `Cc1cccc(OCC(=O)Nc2cc(NC(=O)COc3cccc(C)c3)cc(C(=O)O)c2)c1`?
HCV core dimer: -1; rCAG RNA binder: 63*; ABHD5 PLIN5 PPI: -5; NadD inh: 2; rCAG binder conf: 61*; DNA CAG counter: 22*

How did CC(C)(C)c1ccc(S(=O)(=O)NC(=O)C2(C)CCN2C(=O)C2(c3ccc(Cl)cc3)CC2)cc1 (configuration not stated) do in these assays?
rCAG RNA binder: 71*; ABHD5 PLIN5 PPI: 2; NadD inh: 9; rCAG binder conf: 59*; DNA CAG counter: 21*

Results for COC(=O)[C@]12C[C@H](CC(=O)NCc3ccc(OC)c(OC)c3)C(=O)N(Cc3ccco3)C1=C[C@H](C1CCCC1)O[C@@H]2C ?
rCAG RNA binder: 4

What do the screens show for `COc1ccc(C2CC(c3ccccc3)=NN2c2ccccc2)c(C(=O)O)c1OC` (configuration not stated)?
HCV core dimer: -4; rCAG RNA binder: 46*; ABHD5 PLIN5 PPI: -4; NadD inh: 8; rCAG binder conf: 59*; DNA CAG counter: 16*

How did Cc1ccc(S(=O)(=O)Nc2ccccc2C=NNC(=O)c2ccncc2)cc1 do in these assays?
rCAG RNA binder: 7; ABHD5 PLIN5 PPI: -2; NadD inh: -2

Results for CC(=O)c1ccc(N2CCN(Cc3cc(=O)n4c(-c5ccccc5)csc4n3)CC2)cc1 ?
rCAG RNA binder: 8; ABHD5 PLIN5 PPI: -9; NadD inh: 8

What do the screens show for `CC1CCc2c(C(=O)Nc3cccc(-c4nn[nH]n4)c3)csc2C1` (configuration not stated)?
HCV core dimer: 5; rCAG RNA binder: 65*; ABHD5 PLIN5 PPI: 0; NadD inh: 1; rCAG binder conf: 46*; DNA CAG counter: 13*

What do the screens show for `O=C(Nc1cccc(Cl)c1)Nc1nnc(-c2ccncc2)s1`?
HCV core dimer: 18; rCAG RNA binder: 66*; ABHD5 PLIN5 PPI: 6; NadD inh: 24; rCAG binder conf: 45*; DNA CAG counter: 22*

How did O=S(=O)(Nc1ccc(-c2nc3cccnc3s2)cc1)c1cc(F)ccc1F do in these assays?
HCV core dimer: 12; rCAG RNA binder: 45*; ABHD5 PLIN5 PPI: 0; NadD inh: -7; rCAG binder conf: 35*; DNA CAG counter: 9.2*

What do the screens show for `N#C/C(=C\c1ccc(O)c(O)c1)C(=O)NCCc1ccccc1`?
HCV core dimer: -5; rCAG RNA binder: 39*; ABHD5 PLIN5 PPI: 0; NadD inh: 0; rCAG binder conf: 44*; DNA CAG counter: 13*

How did C/C=C(\C)C(=O)N1CC2(CC(c3cccc(NC(=O)COc4ccc(Cl)cc4)c3)=NO2)C[C@@H]1C(N)=O (some centres not stated) do in these assays?
HCV core dimer: -4; rCAG RNA binder: 5; ABHD5 PLIN5 PPI: 1; NadD inh: 8

How did CCSc1nnc(NC(=O)Nc2cccc(C)c2)s1 do in these assays?
HCV core dimer: -2; rCAG RNA binder: 56*; ABHD5 PLIN5 PPI: -14; NadD inh: -5; rCAG binder conf: 18; DNA CAG counter: 17*

Results for O=C(Nc1ccc(Cl)cc1C(=O)O)c1ccc2c(c1)C(=O)N(Cc1ccco1)C2=O ?
HCV core dimer: 18; rCAG RNA binder: 86*; ABHD5 PLIN5 PPI: 7; NadD inh: 7; rCAG binder conf: 88*; DNA CAG counter: 75*

What do the screens show for `Cc1ccc(-n2c(SCC(=O)c3ccc(O)c(O)c3)nnc2-c2ccccc2)cc1`?
rCAG RNA binder: 39*; rCAG binder conf: 37*; DNA CAG counter: 15*
